Only some compounds are listed: those with a hit (about 2.6% of all), similar ones and a draw of the others.
Cl transport mod – KCC2 cotransporter modulators, thallium flux, primary screen, cell-based, HEK293 KCC2, FluoZin-2 fluorescence, MLSMR. KCC2 cells, thallium flux FluoZin-2 fluorescence. hit rate 2.2% among 190,000. B-score of Tl+ flux slope (higher = more flux/activation; lower = inhibition) at 10 µM;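 active = thallium flux slope and its plate-corrected score both differing from the plate sample mean at a set confidence after two filtering rounds, in either direction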;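 also: slope of fluorescence scaled to starting intensity during 10 to 20 s after thallium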
CHT PAM – CHT positive allosteric modulators, primary screen, cell-based, membrane potential dye, choline EC20; CHT-expressing cells; hits give high values; LV-AA mutant CHT in HEK293 cells; B-score at 10 µM; hit rate 0.49% among 310,000; High affinity choline transporter 1 (Homo sapiens), Q9GZV3;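 active = initial fluorescence not abnormally high and integrated response B-score, plate-corrected, over 3 SD above library mean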
Target sequence (Q9GZV3 whole entry, looked up): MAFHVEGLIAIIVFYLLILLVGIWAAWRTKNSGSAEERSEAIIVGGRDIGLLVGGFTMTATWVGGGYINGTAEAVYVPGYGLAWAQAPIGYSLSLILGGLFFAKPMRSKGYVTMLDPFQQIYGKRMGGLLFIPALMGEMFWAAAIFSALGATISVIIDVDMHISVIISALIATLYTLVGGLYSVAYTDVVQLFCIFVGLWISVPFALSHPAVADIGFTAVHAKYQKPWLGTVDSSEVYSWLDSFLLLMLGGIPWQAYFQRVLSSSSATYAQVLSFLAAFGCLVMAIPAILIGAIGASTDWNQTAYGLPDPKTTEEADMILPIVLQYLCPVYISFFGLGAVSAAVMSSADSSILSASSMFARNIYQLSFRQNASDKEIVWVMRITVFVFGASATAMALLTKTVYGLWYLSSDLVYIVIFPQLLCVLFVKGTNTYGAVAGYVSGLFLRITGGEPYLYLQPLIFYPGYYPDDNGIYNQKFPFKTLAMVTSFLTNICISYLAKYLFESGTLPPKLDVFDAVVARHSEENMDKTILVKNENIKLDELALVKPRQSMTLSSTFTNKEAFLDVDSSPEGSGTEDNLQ
CHT inh – inhibitors of human choline transporter CHT. CHT-expressing cells, membrane potential dye, choline response; hits give low values. B-score at 10 µM. hit rate 0.86% among 310,000. AID 488975, 2010;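 active = B-score over 3 SD under the library average, and starting fluorescence ratio not unusually high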;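 also: choline stimulus applied at its EC90 after an EC20 pre-addition; B-score computed on integrated fluorescence ratio after choline addition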
Rad51 HR inh – human RAD51 strand exchange inhibitors, primary screen, biochemical, fluorescence | hRad51 DNA strand exchange, fluorescence dequenching | hit rate 0.085% among 200,000 | inhibition, % at 10 µM | AID 1385, 2008 | DNA repair protein RAD51 homolog 1 (Homo sapiens), Q06609;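 active = inhibition above 40% at the single screening dose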;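 also: 0% = DMSO control wells and 100% = blanks with heterologous ssDNA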
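Test system – preformed human Rad51 ssDNA filaments · Reagent – Donor/quencher-labelled 47-bp dsDNA substrate · Incubation – 37 °C 15-min filament assembly, 30-min compound preincubation, 15-min exchange · Signal – FRET fluorescence dequenching, excitation 485 nm, emission 520 nm · Read-out – percent inhibition from fluorescence, normalised to plate control and blank means · Benchmarks – plate control and blank wells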
KCC2 sec1 – KCC2 modulators in sodium-free buffer, confirmation, cell-based, HEK293 KCC2, thallium flux, secondary assay. shares compounds with Cl transport mod. FluoZin2 fluorescence; hits give high values. normalised thallium flux (F/F0 slope) at 10 µM. hit rate 15% among 3,700. AID 1713, 2009;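 active = thallium flux slope above the same plate's solvent-only control mean plus 3 SD; inconclusive = the two replicate wells disagree; inactive = no significant difference from solvent-only control wells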
KCC2 bumet counter – thallium flux persisting under bumetanide in KCC2 cells, confirmation, counter-screen for KCC2 modulator project, cell-based, HEK293 KCC2, FluoZin2, secondary assay 3. shares compounds with Cl transport mod. HEK293-KCC2 + bumetanide/ouabain; hits give high values. normalized thallium flux at 10 µM. hit rate 49% among 3,700. AID 1714, 2009;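 active = thallium entry rate above the same plate's blocked-transporter control wells by more than 3 SD; inconclusive = the two repeat wells disagree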;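 also: raw slope of fluorescence over initial fluorescence between 10 and 20 s after thallium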
KCC2 sec2 – KCC2 modulators without ouabain present, confirmation, cell-based, HEK293 KCC2, thallium flux, FluoZin2, secondary assay 2; hit rate 23% among 3,700; shares compounds with Cl transport mod; thallium flux FluoZin2 fluorescence; actives lie on both sides; F/F0 rise rate, 10–20 s post-thallium; normalized thallium flux at 10 µM; AID 1715, 2009;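 active = thallium flux slope more than 3 SD above or below the plate's solvent-only control mean, mostly below; inconclusive = the two repeat wells disagreed; inactive = no significant shift from solvent-only controls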;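 also: raw slope with 0.1% DMSO as baseline and bumetanide as block control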
HEK counter1 – thallium flux modulation in parental HEK cells, confirmation, counter-screen for KCC2 modulator project, cell-based, counterscreen 1; shares compounds with Cl transport mod; HEK293 parental cells, thallium flux FluoZin2, ouabain; baseline-ratio fluorescence slope, 10–20 s after thallium; hit rate 46% among 3,700; AID 1716, 2009; thallium flux rate (normalised fluorescence) at 10 µM;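 active = thallium flux rate significantly above the same plate's solvent-only control wells, beyond their mean plus 3 SD; inconclusive = the two replicate wells gave conflicting results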
KCC2 ouabain – KCC2 inhibitors and activators, ouabain retest, confirmation, HEK-KCC2 cells | shares compounds with Cl transport mod | HEK293-KCC2, thallium flux FluoZin2 fluorescence; bidirectional: low = inhibitor, high = activator | raw Tl+ flux slope (below DMSO = inhibition, above = activation) at 10 µM | hit rate 48% among 3,700 | AID 1717, 2009;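 active = thallium flux slope beyond 3 SD from same-plate DMSO control mean in most replicates, usually higher, sometimes lower; inconclusive = repeat tests gave conflicting results; inactive = no significant difference from controls in most replicates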;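 also: slope of initial-normalized fluorescence between seconds 10 and 20 after thallium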
HEK293 Tl flux2 – native HEK Tl+ uptake effects, second counter-screen – HEK cells, counterscreen 2, counter-screen for KCC2 modulator project, confirmation; shares compounds with Cl transport mod; HEK293 parental, thallium flux FluoZin-2 fluorescence slope; thallium flux slope at 10 µM; hit rate 33% among 3,700; AID 1718, 2009;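 active = thallium flux slope above the same plate's solvent-control mean plus 3 SD in both duplicate wells; inconclusive = duplicate wells that disagreed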;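 also: run without ouabain in cells lacking the KCC2 cotransporter; slope of fluorescence scaled to its starting value between 10 and 20 s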
The depositor's hits bear a star.

For O=C(Cn1c(=O)n(-c2ccc(F)cc2)c(=O)c2sccc21)c1ccccc1 the results were Cl transport mod -1.4, CHT PAM inactive, CHT inh inactive and Rad51 HR inh 1.
`CN(Cc1ccccc1)C(=O)COC(=O)c1cncc(Br)c1` gave Cl transport mod -0.88, CHT PAM inactive, CHT inh inactive and Rad51 HR inh -9.
`COC(=O)N/N=C1\CCCc2c(C)cc(C)cc21` gave Cl transport mod 0.71, CHT PAM inactive, CHT inh inactive and Rad51 HR inh 6.
Screening Cc1ccc2c(ccc[n+]2CC(=O)c2ccccc2)c1 returned Cl transport mod -0.17, CHT PAM inactive, CHT inh inactive and Rad51 HR inh -23.
Screening CCOC(=O)c1c[nH]c(=O)c(Br)c1O returned Cl transport mod 0.62, CHT PAM inactive, CHT inh inactive and Rad51 HR inh 6.
Screening O=C(NCc1ccc2c(c1)OCO2)c1ccc(COc2cccc(Cl)c2)o1 returned Cl transport mod -6.9*, CHT PAM inactive, CHT inh inactive, KCC2 sec1 0.0079, KCC2 bumet counter 0.0048, KCC2 sec2 0.035, HEK counter1 0.004, KCC2 ouabain inconclusive and HEK293 Tl flux2 0.012.
`CCn1nc(C(=O)OCC(=O)c2ccc(F)cc2)c2ccccc2c1=O` gave Cl transport mod -5.4*, CHT PAM inactive, CHT inh inactive, Rad51 HR inh 27, KCC2 sec1 0.0061, KCC2 bumet counter 0.0043, KCC2 sec2 0.027, HEK counter1 inconclusive, KCC2 ouabain inconclusive and HEK293 Tl flux2 0.0092.
N#CC1=C(N)NC(SCc2ccc(F)cc2)=C(C#N)C12CCCCC2 was read as Cl transport mod -3.1, CHT PAM inactive, CHT inh inactive, Rad51 HR inh -5, KCC2 sec1 0.0065, KCC2 bumet counter 0.0043, KCC2 sec2 0.024*, HEK counter1 inconclusive, KCC2 ouabain inconclusive and HEK293 Tl flux2 0.011.
Screening COc1ccc(C2C(C(C)=O)=C(C)Nc3ncnn32)cc1 (stereo not drawn) returned CHT PAM inactive and CHT inh inactive.
`O=C(C1CCC(CNc2nc(=S)[nH]c3ccccc23)CC1)N1CCN(c2ccc(F)cc2)CC1` (stereo not drawn) gave Cl transport mod -7.5*, Rad51 HR inh 4, KCC2 sec1 0.0051, KCC2 bumet counter 0.0046, KCC2 sec2 0.022*, HEK counter1 0.006*, KCC2 ouabain 0.01* and HEK293 Tl flux2 0.0087.
`O=C1/C(=C/C=C/c2ccco2)SC(=S)N1NS(=O)(=O)c1ccccc1` gave Cl transport mod 6.8*, CHT PAM inactive, CHT inh inactive, Rad51 HR inh -52, KCC2 sec1 0.0067, KCC2 bumet counter 0.014*, KCC2 sec2 0.032, HEK counter1 0.017*, KCC2 ouabain inconclusive and HEK293 Tl flux2 0.018*.
For Cc1[nH]nc2c1C(c1cccs1)C1=C(CC(C)(C)CC1=O)N2 (stereo not drawn) the results were Cl transport mod -1.3, CHT PAM inactive, CHT inh inactive and Rad51 HR inh 18.
`Cc1[nH]n(-c2ccccc2)c(=O)c1C(=O)c1cccc(F)c1` gave Cl transport mod 0.54, CHT PAM inactive, CHT inh inactive and Rad51 HR inh -49.
`O=C(NCc1ccc(N2CCCC2=O)cc1)C1CCC(=O)N(Cc2ccccc2F)C1` (stereo not drawn) gave CHT PAM inactive and CHT inh inactive.
Screening N#CC(c1ccc(Cl)cc1)c1ccc2c(C(F)(F)F)cc(C(F)(F)F)nc2n1 (stereo not drawn) returned Cl transport mod 22*, CHT PAM inactive, CHT inh inactive, Rad51 HR inh 10, KCC2 sec1 0.024*, KCC2 bumet counter 0.14*, KCC2 sec2 0.031, HEK counter1 0.054*, KCC2 ouabain 0.067* and HEK293 Tl flux2 0.015*.
For O=C(c1ccc(Cl)nc1)N1CCN(C/C=C/c2ccccc2)CC1 the results were Cl transport mod 1.9, CHT PAM inactive, CHT inh inactive and Rad51 HR inh 2.
`Cc1sc2nc(C(C)C)nc(SCC(=O)N3CCN(C(=O)c4ccco4)CC3)c2c1C` gave CHT PAM inactive, CHT inh inactive, Rad51 HR inh 0, KCC2 sec1 0.0066, KCC2 bumet counter 0.017*, KCC2 sec2 0.029, HEK counter1 0.012*, KCC2 ouabain 0.019 and HEK293 Tl flux2 0.012*.
O=C(N/N=C/c1ccc2cccc(OCc3ccccc3)c2n1)c1ccc(Cl)cc1 was read as Cl transport mod 4.9*, CHT PAM inactive, CHT inh inactive, Rad51 HR inh -2, KCC2 sec1 0.022*, KCC2 bumet counter 0.048*, KCC2 sec2 0.031, HEK counter1 0.014*, KCC2 ouabain 0.025* and HEK293 Tl flux2 inconclusive.
For C/C(=N\NC(=O)c1cc(C)oc1C)c1ccc(N2CCOCC2)cc1 the results were Cl transport mod 0.012, CHT PAM inactive, CHT inh inactive and Rad51 HR inh 7.

Screening results deposited in PubChem by several laboratories.
